Compounds with a hit are over-represented: about 1.5% of the library has one in this group of screens.
RAD54 branch: RAD54 (human) branch migration inhibition; RAD54 Holliday junction branch migration, FAM/BHQ fluorescence; inhibition, % at 10.4 µM; 0.14% of 360,000 active;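 active = mean normalized replicate activity at least 40 and at least half of replicates scoring 40 or more; inconclusive = only one of the two criteria met; inactive = mean below 40 and under half of replicates reaching 40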;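 note: 0% = median of neutral control wells and 100% = median of positive control wells; inhibitors cause a drop in the FAM fluorescence signal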
Target sequence (Q92698 whole entry, looked up): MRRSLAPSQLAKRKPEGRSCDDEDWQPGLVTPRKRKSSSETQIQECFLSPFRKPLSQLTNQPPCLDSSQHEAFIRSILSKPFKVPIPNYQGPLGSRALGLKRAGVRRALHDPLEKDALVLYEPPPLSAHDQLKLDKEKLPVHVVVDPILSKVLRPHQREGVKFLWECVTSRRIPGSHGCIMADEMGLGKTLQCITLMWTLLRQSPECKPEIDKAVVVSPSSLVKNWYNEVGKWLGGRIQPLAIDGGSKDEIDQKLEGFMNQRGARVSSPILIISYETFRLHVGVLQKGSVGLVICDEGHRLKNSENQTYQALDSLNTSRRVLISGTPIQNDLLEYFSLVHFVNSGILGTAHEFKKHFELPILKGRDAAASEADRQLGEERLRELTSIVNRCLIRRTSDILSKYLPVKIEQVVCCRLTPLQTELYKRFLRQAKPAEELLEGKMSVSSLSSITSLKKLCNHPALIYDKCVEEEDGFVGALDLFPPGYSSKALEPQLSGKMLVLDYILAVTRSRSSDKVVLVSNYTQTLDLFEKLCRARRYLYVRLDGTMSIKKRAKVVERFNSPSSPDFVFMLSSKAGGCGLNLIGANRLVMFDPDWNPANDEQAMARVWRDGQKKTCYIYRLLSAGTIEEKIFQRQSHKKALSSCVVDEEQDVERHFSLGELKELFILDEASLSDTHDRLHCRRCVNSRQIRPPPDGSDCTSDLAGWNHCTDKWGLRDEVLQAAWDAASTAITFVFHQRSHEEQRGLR
S100A4 MyoIIA: blocks human S100A4 binding to myosin IIA peptide | P26447 | S100A4/TAMRA-MyoIIA peptide fluorescence polarization | inhibition, % at 10.7 µM | 0.14% of 360,000 active | AID 652163;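 active = mean inhibition of at least 70% across replicates, with every replicate also reaching that level; inconclusive = mean inhibition reaches 70% but some replicates fall short; inactive = mean inhibition below 70%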
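Material: S100A4 monomer protein | Medium: HEPES pH 7.2 with CaCl2, KCl, NaCl, DTT, Triton | Reagent: Labelled myosin peptide probe, 5 nM | Doses: One dose per compound | Times: 5 min incubation before reading | Benchmarks: Neutral control DMSO, positive control TFP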
AF4-AF9 inh: MLL-AF4/AF9 protein interaction inhibition; 0.47% of 350,000 active; inhibition, % at 10 µM; AlphaScreen, biotin-AF4 peptide binding to FLAG-AF9;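 active = every replicate reaching a set inhibition limit, whatever the replicate mean, cut at about 25% in these data; inconclusive = mean inhibition reaches that limit but some replicates miss it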;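 note: 0% = plate neutral control median and 100% = total signal loss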
dFosB act: enhances mouse delta FosB homodimer DNA binding. P13346. purified delta FosB, TAMRA-CDK5 oligo fluorescence polarization; percent of positive-control signal above neutral wells. activation, % at 25 µM. 0.99% of 340,000 active;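 active = mean activation above about 17%, with every replicate also reaching it, limit read from the data, passing the limit was not always enough; inconclusive = only one of the two conditions met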
RAD52 anneal inh: blocks human RAD52 DNA annealing; AID 651710; 0.46% of 360,000 active; inhibition, % at 18.7 µM; P43351; recombinant RAD52 DNA annealing, FRET fluorescence;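 active = every replicate showing at least 50% inhibition; inconclusive = mean inhibition at least 50% but not in every replicate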
AlphaScreen intf: AlphaScreen signal interference counter-screen hit. signal luminescence. AC50, µM (series often up to 12 µM), for the others: top-dose activity change, negative = inhibition. shares compounds with AF4-AF9 inh. AID 720494. 45% of 530 active; cut-off not given, nearly all actives have AC50 up to about 14 µM
An asterisk follows results filed as active; ? = inconclusive; · = no result given.

SMILES	RAD54 branch	S100A4 MyoIIA	AF4-AF9 inh	dFosB act	RAD52 anneal inh	AlphaScreen intf
CN(C)c1ccc(NC(=S)c2ccccn2)cc1	-0.6	1.2	48.7*	-6.1	-12.1	-24.8%
CCOc1cc(/C=N/N=C(N)N)ccc1OCc1ccc(Cl)cc1	16.6	-3.8	27.5*	56.3*	-63.8	-27.5%
CN(C(=O)c1ccc(NC(=O)Cc2ccc(NC(=O)C3CCN(C(=O)c4ccccc4)CC3)cc2)cc1)C1CC1	-2.2	3.2	37.5*	-2.2	-173.5	-15.5%
CO[C@H]1CN(C)C(=O)c2ccc(NC(=O)NC(C)C)cc2OC[C@H](C)N(C(=O)CN(C)C)C[C@@H]1C	-6.2	-2.0	-5.7	·	15.1	·
Nc1ccc2[nH]ncc2c1	20.7	5.7	44.7*	-9.7	-4.0	-16.5%
C[C@@H]1CN([C@H](C)CO)C(=O)Cc2cc(N(C)C)ccc2O[C@@H]1CN(C)Cc1ccc(Cl)c(Cl)c1	2.7	-7.2	31.2*	·	2.7	-26.6%
Cc1ccc(-c2sc(-c3ccccc3)nc2CC(=O)Nc2ccccc2F)cc1	-4.3	-1.7	6.5	-1.6	11.8	·
O=C(C[C@H]1CC[C@@H](NC(=O)c2ccccn2)[C@H](CO)O1)NCc1cc(F)cc(F)c1	-1.6	-1.7	0.9	·	5.7	·
C[C@H]1CN([C@@H](C)CO)C(=O)c2cc(N(C)C)ccc2O[C@@H]1CN(C)Cc1ccc(Cl)c(Cl)c1	-5.7	-5.7	28.5*	·	-7.1	-31.0%
CN1C(=O)c2cc(NC(=O)C3CCCC3)ccc2OC[C@H]2O[C@H](CC(=O)NCCc3ccncc3)CC[C@@H]21	·	-0.8	?	·	-7.4	·
CC(C)(C)OC(=O)N1CCCN(C(c2ccnc3ccccc23)c2nnnn2-c2ccc3c(c2)OCCO3)CC1 (stereo unspecified)	·	0.0	36.2*	·	-13.3	-22.2%
Cn1ccc2c(N3CCCCCC3)cc3c(c21)C1CCC3C1 (stereo unspecified)	9.9	-3.4	31.2*	·	19.9	-37.6%
O=C(CN1CCCCC1)Nc1ccccc1	0.3	·	·	-0.2	·	·
O=C(CNCc1cccs1)Nc1ccc(N2CCCCCC2)cc1	·	-14.2	42.0*	-9.8	-2.7	13.1µM*
O=C1c2ccccc2NC(c2cccc([N+](=O)[O-])c2)N1O (stereo unspecified)	1.6	0.2	27.9*	5.8	-20.3	10.9µM*
CNC(=O)c1c(NC(=O)c2ccc(S(=O)(=O)N(C)c3ccccc3)cc2)sc2c1CCN(C(C)C)C2	·	4.8	1.5	·	-184.0	·
COc1cccc(CNCCc2c[nH]c3ccccc23)c1OCc1ccccc1	·	1.4	27.3*	2.0	25.7	-40.0%
COc1ccc(-c2ccc3c(c2)[C@H]2[C@H](CCN2C(=O)Nc2ccccc2OC)[C@H](CO)N3C)cc1	3.9	-0.5	0.9	·	20.9	·
CO[C@@H]1CN(C)C(=O)c2cc(NC(=O)c3ccc(Oc4ccccc4)cc3)ccc2OC[C@H](C)NC[C@@H]1C	14.1	-0.1	9.8	·	22.1	·
COC(=O)C1=C(C)NC(C)=C(C(=O)OCC(C)C)C1c1ccccc1[N+](=O)[O-] (stereo unspecified)	4.0	-3.0	37.9*	-12.0	-16.6	10.9µM*
CNC[C@@H]1Oc2ccc(NC(=O)c3ccncc3)cc2C(=O)N([C@H](C)CO)C[C@@H]1C	-3.8	-5.4	-11.6	·	-2.1	·
COc1ccc2c3c([nH]c2c1)[C@@H](CO)N(Cc1ccncc1)CC31CCN(Cc2ccc(-c3ccccn3)cc2)CC1	·	5.3	8.3	·	-50.5	·
C[C@@H]1CN([C@H](C)CO)C(=O)c2cccc(NC(=O)C3CC3)c2O[C@@H]1CN(C)Cc1ccc2c(c1)OCO2	-3.6	-7.4	-1.5	·	6.0	·
CCCC(=O)Nc1ccc2c(c1)C(=O)N(C)[C@H]1CC[C@H](CC(=O)NCCc3ccncc3)O[C@@H]1CO2	4.0	-31.7	2.2	·	7.0	·
C[C@H]1CCCCO[C@H](CN(C)Cc2ccc(Cl)c(Cl)c2)[C@@H](C)CN([C@@H](C)CO)C(=O)c2cc(N(C)C)ccc2O1	-1.1	10.2	62.7*	·	-52.1	12.8µM*
CCOc1ccccc1NC(=O)c1oc2ccccc2c1NC(=O)C1CC1	-2.3	-7.8	-0.1	-6.1	-7.1	·
CCN(CC)c1ccc(CNc2nc3ccccc3n2CCN2CCCCC2)cc1	·	-7.6	43.6*	-2.9	-68.8	-27.9%
CO[C@H]1CN(C)C(=O)c2cc(NC(=O)c3ccccc3F)ccc2OC[C@@H](C)N(CC2CCOCC2)C[C@@H]1C	2.0	-5.4	3.4	·	8.7	·
O=C(C[C@@H]1CC[C@@H]2[C@H](COC[C@H](O)CN2S(=O)(=O)c2cccc(Cl)c2)O1)NC1CCCC1	-5.9	10.3	7.8	·	19.5	·
